Compounds with a hit are over-represented: about 2% of the library has one in this group of screens.
FN deposit inh – fibronectin deposition inhibition; AH1F fibroblasts, Alexa488-fibronectin deposition fluorescence, overnight; inhibition, % at 12.6 µM; AID 743247; 350,000 compounds, 0.086% hits;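 active = mean inhibition across replicates of 30% or more, regardless of how many single replicates reach that level; inconclusive = mean under 30% yet at least half of replicates reach 30%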;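 note: positive control wells lacked labelled fibronectin entirely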
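Test system: AH1F fibroblast monolayer depositing Alexa488-labelled fibronectin into matrix. Input: 10000 cells per well. Technique: fluorescence, ex 485 nm, em 525 nm. Buffer or medium: DMEM plus 2% serum, read in PBS. Timing: 1 h cell adhesion before compound, then overnight fibronectin incubation. Compound: single dose, pinned. Read-out basis: inhibition from reduced deposited-fibronectin fluorescence.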
CASP6 VEID inh – caspase-6 (human) enzyme inhibition; P55212; purified caspase-6, Z-VEID-R110 cleavage fluorescence; inhibition, % at 12.5 µM; 350,000 compounds, 0.53% hits; AID 686996;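 active = mean inhibition across replicates at least about 35%, with every replicate also reaching that limit, limit read from the data; inconclusive = only one of the two criteria met; inactive = neither criterion met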;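 note: 0% = median of neutral control wells and 100% = no fluorescence left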
Target sequence (P55212 24-179 limits assumed): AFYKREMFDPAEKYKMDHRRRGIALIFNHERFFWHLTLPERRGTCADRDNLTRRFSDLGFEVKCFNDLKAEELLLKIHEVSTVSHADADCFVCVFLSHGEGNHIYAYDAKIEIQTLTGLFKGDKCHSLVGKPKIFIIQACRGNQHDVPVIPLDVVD
Target sequence (P55212 194-293 limits assumed): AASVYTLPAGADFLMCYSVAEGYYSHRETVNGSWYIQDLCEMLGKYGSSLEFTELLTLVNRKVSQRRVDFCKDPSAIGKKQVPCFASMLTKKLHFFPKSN
CaV13 FRET inh – Primary screen for inhibitors of IQ motif and Ca2+-dependent inactivation inhibitor domain binding in CACNA1D, Förster resonance energy transfer in living cells, … | 340,000 compounds, 0.098% hits | inhibition, % at 12.3 µM | HEK cells, CFP/YFP FRET ICDI-IQ, plate reader, 10 min; percent FRET-ratio fall versus neutral wells | AID 743397;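 active = mean replicate inhibition of at least 30% and at least 1% of replicates passing that level; inconclusive = only one of the two criteria is met; inactive = neither criterion is met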;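 note: 0% = median of the neutral control wells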
DENV2 CPE – DENV2-induced cell death inhibition. DENV2-infected cells, cytopathic effect rescue, plate reader. CPE inhibition, % at 9.99 µM. 350,000 compounds, 1.7% hits; in the data active = CPE inhibition above about 20%, passing the limit was not always enough; inconclusive = no clear call, values can overlap the other calls; tested in BHK-21 cells;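 note: 0% = median of neutral control wells and 100% = median of positive control wells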
Xi reactivation – reactivates the inactive X chromosome in mouse fibroblasts; activation, % at 7.58 µM; XiGFP mouse fibroblasts, % GFP-positive cells imaging, 3 d; cells co-treated with 5-aza-dC sensitizer; scaled so ellipticine positive control = 100%; AID 743238; 360,000 compounds, 0.055% hits;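 active = mean normalized replicate activation at least 10% and every replicate at or above 10%; inconclusive = only one of the two criteria met; inactive = mean below 10% and not all replicates reach 10%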;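 note: 0% = median of on-plate neutral control wells and 100% = ellipticine 6 µM median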
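assay system = SV40-immortalized XiGFP fibroblast cells, line 68-5-11 | buffer or medium = DMEM plus 5-aza-dC sensitizer | doses = single-point pinned compound dosing | times = 3-day compound exposure, then 15 min fixation at room temperature | benchmarks = positive control ellipticine, 6 µM final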
Starred values were filed as active, the others as inactive; ? = inconclusive; . = no result given; + = active, no number.

SMILES	FN deposit inh	CASP6 VEID inh	CaV13 FRET inh	DENV2 CPE	Xi reactivation
COc1ccc2c3c(n(C)c2c1)[C@H](CO)N(C(=O)NC(C)C)CC31CCN(Cc2nccs2)CC1	-6	-5	.	-3	0
COc1ccc(NC(=O)Nc2ccc3c(c2)C(=O)N([C@@H](C)CO)C[C@@H](C)[C@H](CN(C)C(=O)Nc2ccc(F)cc2)O3)cc1	.	1	.	21*	0
COc1cc(OC)c(C2CC(=O)N3CN(C)CSC3=C2C#N)cc1OC (stereo not drawn)	4	3	12	-5	0
C[C@@H]1CN([C@@H](C)CO)C(=O)c2cccc(NC(=O)c3ccncc3)c2O[C@@H]1CN(C)C(=O)NC1CCCCC1	.	1	.	-1	-1
O=C(NC1CCCC1)c1cccc2c1C(=O)c1ccc(/C=C/c3ccccc3)cc1S2(=O)=O	-6	-3	-11	-10	14*
C/C=C/c1ccc2c(c1)O[C@H](CN(C)C(=O)COC)[C@H](C)CN([C@H](C)CO)S2(=O)=O	-7	-3	.	-1	0
C[C@@H]1CCCCO[C@@H](CN(C)C(=O)Nc2ccc(C(F)(F)F)cc2)[C@@H](C)CN([C@H](C)CO)C(=O)c2cc(NC(=O)c3ccncc3)ccc2O1	-7	1	.	28*	0
OC[C@@H]1[C@H](c2ccc(-c3ccc(F)cc3)cc2)[C@@H]2CN(Cc3ccncc3)CCCCN12	.	5	.	38*	0
CCCNC(=O)N1C[C@@H](C)[C@H](OC)CN(C)C(=O)c2ccc(NC(=O)C3CCC3)cc2OC[C@H]1C	-4	-2	.	40*	0
CC(=O)N1[C@H](CO)[C@@H](c2ccc(C3=CCCCC3)cc2)[C@@H]1CNC(=O)CN(C)C	7	.	.	22*	0
C[C@@H]1CCCCO[C@@H](CN(C)C(=O)CCC(F)(F)F)[C@H](C)CN([C@H](C)CO)C(=O)c2cc(N(C)C)ccc2O1	.	.	.	.	0
CCNC(=O)C[C@H]1C=C[C@H](NC(=O)C2CC2)[C@H](CO)O1	-3	11	.	0	0
CC(C)NC(=O)N(C)C[C@@H]1Oc2c(NS(C)(=O)=O)cccc2C(=O)N(C)C[C@@H]1C	-12	.	.	.	0
N#CCc1ccc(NC(=O)c2cc(S(=O)(=O)N3CCOCC3)ccc2Cl)cc1	3	1	-2	60*	0
CCCCCCCCN1C(=O)[C@H](CC(=O)NCc2cccc(C(F)(F)F)c2)C[C@@]2(C(=O)OC)CC(C)(C)CC=C12	-11	-1	-10	44*	1
C[C@@H]1CN([C@@H](C)CO)C(=O)Cc2cc(NC(=O)c3ccncc3)ccc2O[C@@H]1CN(C)S(=O)(=O)c1ccccc1	8	4	.	-7	0
CCC(=O)N1CC2(C1)[C@@H](c1ccc(-c3ccc(F)cc3)cc1)[C@H](CO)N2C(=O)CC	6	0	.	27*	0
CC(NC(=O)/C(C#N)=C/c1ccc([N+](=O)[O-])o1)c1ccccc1 (stereo not drawn)	0	11	-3	-3	43*
CCN1C(=O)c2cccc3c(S(=O)(=O)N(C)C)ccc1c23	-4	4	42*	-10	1
N#CCNC(=O)c1nn2c(C(F)(F)F)cc(-c3ccccc3)nc2c1Br	0	2	-5	7	0
CCOC(=O)c1cc2c(=O)n3ccccc3nc2n(Cc2ccc(Cl)cc2)c1=N	9	4	+	-3	0
CC(Sc1ccccn1)C(=O)Nc1ccc2c(c1)OCO2 (stereo not drawn)	-11	3	-3	-1	0
O=C(OCn1ncc(Cl)c(Cl)c1=O)c1ccccc1Cl	+	.	-4	.	.
C#CCNC(=O)C[C@@H]1C[C@@]2(C(=O)OC)CCCCC=C2N(Cc2cccc3ccccc23)C1=O	4	1	-10	90*	0
CO[C@@H]1CN(C)C(=O)c2cc(NC(=O)NC3CCCC3)ccc2OC[C@H](C)N(CC2CC2)C[C@H]1C	-2	.	.	.	0
SMILES	FN deposit inh	CASP6 VEID inh	CaV13 FRET inh	DENV2 CPE	Xi reactivation
O=C(c1ccco1)N1CCN(C2c3ccccc3-c3ccccc32)CC1	10	3	-20	54*	0
COc1ccc2c3c(n(C)c2c1)[C@H](CO)N(C(=O)NC1CCCCC1)CC31CN(C)C1	.	.	.	.	0
CCS(=O)(=O)N1CCCCN2[C@H](CO)[C@H](c3ccc(-c4ccc(C#N)cc4)cc3)[C@H]2C1	.	-3	.	55*	0
C[C@@H]1CN([C@H](C)CO)C(=O)c2cc(NC(=O)C3CCCCC3)ccc2O[C@H]1CN(C)C(=O)Nc1ccc(F)cc1	.	1	.	55*	-1
CO[C@H]1CN(C)C(=O)c2ccc(NC(=O)Nc3cccc(F)c3)cc2OC[C@H](C)N(C(=O)Nc2c(C)noc2C)C[C@@H]1C	-31	-1	.	-4	0
Cc1cc2oc3cc(NCCC4CCCN4C)ccc3c(=O)c2cc1C (stereo not drawn)	0	-3	77*	?	0
CCN1/C(=C/c2ccc3cc(C)ccc3[n+]2CC)Sc2cc(C)ccc21	-61	-12	-6	-6	102*
C/C=C/c1ccc2c(c1)[C@H]1[C@H](CCN1Cc1ccc(F)cc1)[C@H](CO)N2	4	0	.	38*	0
CCNC(=O)Nc1ccc2c(c1)C(=O)N(C)[C@@H]1CC[C@H](CC(=O)NCCN3CCCC3)O[C@H]1CO2	-8	.	.	2	0
CCCN(C)C[C@H]1Oc2cc(C3=CCCC3)ccc2S(=O)(=O)N([C@H](C)CO)C[C@H]1C	.	.	.	.	0
CCN1C[C@@H](C)[C@H](OC)CN(C)C(=O)c2cc(NC(=O)c3ccno3)ccc2OC[C@H]1C	13	1	.	20*	0
C[C@H](CO)N1C[C@H](C)[C@H](CN(C)Cc2ccc(C(=O)O)cc2)Oc2ccc(NC(=O)Cc3cn(C)c4ccccc34)cc2C1=O	.	5	.	70*	0
Cc1ccc(CN2CC(=O)N3[C@H](C2)[C@@H](c2ccc(Br)cc2)[C@@H]3CO)cc1	.	-1	.	-2	0
COCC(=O)Nc1ccc2c(c1)[C@@H]1C[C@H](CC(=O)NCCc3ccccc3)O[C@H](CO)[C@@H]1O2	7	-3	.	3	0
C[C@H]1CN([C@@H](C)CO)C(=O)c2cc(NS(=O)(=O)c3ccc(F)cc3)ccc2O[C@H]1CN(C)Cc1ccccc1	.	3	.	47*	-1
CCCC#Cc1cnc2c(c1)C(=O)N([C@@H](C)CO)C[C@H](C)[C@@H](CN(C)Cc1ccccc1F)O2	.	.	.	.	0

Screens as filed in PubChem.
